# Data published in ChEMBL document CHEMBL1137433, “Synthesis and antibacterial evaluation of ureides of Baylis-Hillman derivatives” (2006).
# Assays:
# Format in all cases: functional
# Enterococcus faecalis = test: Antibacterial activity against Streptococcus faecalis
# How it was run: (§1)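 Broth microdilution MIC in Mueller Hinton broth, 96-well plates. Strains from departmental collection, kept on nutrient agar slants at 37 °C, purity checked before testing. Starting inoculum 1–5 · 10³ cells/ml. Plates incubated 24 h at 37 °C in a moist chamber, then absorbance read at 492 nm. MIC taken as 90% growth inhibition relative to growth control.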
# Klebsiella pneumoniae = test: Antibacterial activity against Klebsiella pneumoniae; how it was run: as §1
# Escherichia coli = test: Antibacterial activity against Escherichia coli; how it was run: as §1
# Pseudomonas aeruginosa = test: Antibacterial activity against Pseudomonas aeruginosa; how it was run: as §1
# Staphylococcus aureus = test: Antibacterial activity against Staphylococcus aureus; how it was run: as §1
Compound,MIC (Enterococcus faecalis) [µg/mL],MIC (Klebsiella pneumoniae) [µg/mL],MIC (Escherichia coli) [µg/mL],MIC (Pseudomonas aeruginosa) [µg/mL],MIC (Staphylococcus aureus) [µg/mL]
CCn1cc(C(=O)O)c(=O)c2cc(F)c(N3CCNCC3)cc21 [NORFLOXACIN],0.78,0.36,0.36,0.78,0.3
N#C/C(=C/c1ccccc1Cl)CNC(=O)Nc1ccc(Cl)c(Cl)c1,> 50,> 50,1.56,> 50,> 50
N=c1c(Cc2ccccc2Cl)c[nH]c(=O)n1-c1ccc(Cl)cc1,> 50,> 50,> 50,> 50,> 50
Nc1c(Cc2ccccc2)cnc(=S)n1-c1ccccc1,> 50,> 50,> 50,> 50,> 50
N=c1c(Cc2ccccc2)c[nH]c(=O)n1-c1ccc(Cl)cc1Cl,25,50,50,50,50
N#C/C(=C/c1ccccc1)CNC(=O)Nc1ccc(Cl)cc1Cl,> 50,> 50,50,> 50,> 50
Cc1ccc(NC(=O)NC/C(C#N)=C\c2ccc(Cl)c(Cl)c2)cc1Cl,> 50,> 50,> 50,> 50,> 50
N#CC(CNC(=O)Nc1ccc(Cl)cc1Cl)C(O)c1ccccc1 (centres undefined),> 50,> 50,> 50,> 50,> 50
Nc1c(Cc2ccc(Cl)c(Cl)c2)cnc(=S)n1-c1ccccc1,25,50,> 50,> 50,> 50
Cc1ccc(-n2c(=O)[nH]cc(Cc3ccccc3Cl)c2=N)cc1Cl,50,> 50,50,50,50
Cc1ccc(NC(=O)NC/C(C#N)=C\c2ccccc2Cl)cc1Cl,> 50,> 50,> 50,> 50,> 50
N=c1c(Cc2cccs2)c[nH]c(=O)n1-c1ccc(Cl)cc1,> 50,> 50,> 50,> 50,> 50
N=c1c(Cc2ccc(Cl)c(Cl)c2)c[nH]c(=O)n1-c1ccc(Cl)cc1,> 50,> 50,> 50,> 50,> 50
N=c1c(Cc2ccc(Cl)c(Cl)c2)c[nH]c(=O)n1-c1ccc(Cl)c(Cl)c1,25,50,25,50,25
N=c1c(Cc2ccc(Cl)c(Cl)c2)c[nH]c(=O)n1-c1ccc(Cl)cc1Cl,3.12,3.12,3.12,25,3.12
N#C/C(=C/c1cccs1)CNC(=O)Nc1ccc(Cl)cc1,> 50,> 50,> 50,> 50,> 50
N=C1CCNC(=O)N1c1ccc(Cl)cc1Cl,50,50,25,50,50
N#C/C(=C/c1ccccc1Cl)CNC(=O)Nc1ccc(Cl)cc1Cl,> 50,> 50,> 50,> 50,> 50
N#C/C(=C/c1ccccc1)CNC(=O)Nc1ccc(Cl)c(Cl)c1,> 50,> 50,> 50,> 50,> 50
N#CC(CN(Cc1ccccc1)C(=O)Nc1ccc(Cl)cc1)C(O)c1ccccc1 (centres undefined),50,50,12.5,50,25

Compound,MIC (Enterococcus faecalis) [µg/mL],MIC (Klebsiella pneumoniae) [µg/mL],MIC (Escherichia coli) [µg/mL],MIC (Pseudomonas aeruginosa) [µg/mL],MIC (Staphylococcus aureus) [µg/mL]
N#C/C(=C/c1ccc(Cl)c(Cl)c1)CNC(=O)Nc1ccc(Cl)cc1Cl,> 50,> 50,6.25,> 50,> 50
N#C/C(=C/c1ccc(Cl)c(Cl)c1)CNC(=O)Nc1ccc(Cl)c(Cl)c1,1.56,1.56,0.78,50,1.56
N#C/C(=C/c1ccccc1Cl)CNC(=S)Nc1ccccc1,> 50,> 50,> 50,> 50,> 50
CC1(C)S[C@@H]2[C@H](NC(=O)[C@H](N)c3ccccc3)C(=O)N2[C@H]1C(=O)O [AMPICILLIN],0.02,0.01,–,50,0.09
N#CC(CN(Cc1ccccc1)C(=O)Nc1ccc(Cl)c(Cl)c1)C(O)c1ccccc1 (centres undefined),> 50,> 50,> 50,> 50,> 50
N=c1c(Cc2ccccc2Cl)c[nH]c(=O)n1-c1ccc(Cl)cc1Cl,> 50,50,> 50,> 50,> 50
N#C/C(=C/c1ccc(Cl)c(Cl)c1)CNC(=O)Nc1ccc(Cl)cc1,> 50,> 50,> 50,> 50,> 50
Cc1ccc(-n2c(=O)[nH]cc(Cc3ccc(Cl)c(Cl)c3)c2=N)cc1Cl,50,50,> 50,> 50,> 50
CCOc1ccc(NC(=O)N(Cc2ccccc2)CC(C#N)C(O)c2ccccc2Cl)cc1 (centres undefined),> 50,> 50,> 50,> 50,> 50
COC(c1ccccc1)C1CN(Cc2ccccc2)C(=O)N(c2ccc(Cl)c(Cl)c2)C1=N (centres undefined),3.12,3.12,1.56,50,1.56
N#C/C(=C/c1cccs1)CNC(=O)Nc1ccc(Cl)cc1Cl,> 50,> 50,> 50,> 50,> 50
N=c1c(Cc2ccccc2Cl)c[nH]c(=O)n1-c1ccc(Cl)c(Cl)c1,50,> 50,50,> 50,> 50
GENTAMICIN SULFATE,0.78,0.78,0.02,25,6.25
Nc1c(Cc2ccccc2Cl)cnc(=S)n1-c1ccccc1,25,> 50,> 50,> 50,> 50
COC(c1ccccc1)C(C#N)CN(Cc1ccccc1)C(=O)Nc1ccc(Cl)c(Cl)c1 (centres undefined),6.25,3.12,3.12,50,3.12
N#C/C(=C/c1ccc(Cl)c(Cl)c1)CNC(=S)Nc1ccccc1,3.12,3.12,1.56,25,1.56
N#C/C(=C/c1ccccc1Cl)CNC(=O)Nc1ccc(Cl)cc1,> 50,> 50,> 50,> 50,> 50
N=c1c(Cc2cccs2)c[nH]c(=O)n1-c1ccc(Cl)cc1Cl,> 50,> 50,50,> 50,> 50
N=c1c(Cc2ccccc2)c[nH]c(=O)n1-c1ccc(Cl)c(Cl)c1,50,50,50,50,50
